Measured values taken from ChEMBL document CHEMBL5143736, “Discovery and Optimization of a Synthetic Class of Nectin-4-Targeted CD137 Agonists for Immuno-oncology” (J Med Chem, 2022).
In brackets after ≈: the same amount, converted by molar mass. Activity calls are given as the source filed them. The rule behind the calls is not given here.

Key:
[1] = Half life in Sprague-Dawley rat at 2 mg/kg, iv by LC/MS/MS analysis; details: in vivo
[2] = biological target: T1, Tumor necrosis factor receptor superfamily member 9 (Homo sapiens, UniProt Q07011); test: Agonist activity at human CD137 expressed in Jurkat T cells co-expressing response element driven luciferase reporter gene assessed as fold change in EC50 at 1:1 Nectin-4/CD137 ratio measured after 6 hrs by HT1376/CD137 reporter co-culture assay; assay type: cell-based; details: filed as agonist
T1 sequence (Q07011 whole entry): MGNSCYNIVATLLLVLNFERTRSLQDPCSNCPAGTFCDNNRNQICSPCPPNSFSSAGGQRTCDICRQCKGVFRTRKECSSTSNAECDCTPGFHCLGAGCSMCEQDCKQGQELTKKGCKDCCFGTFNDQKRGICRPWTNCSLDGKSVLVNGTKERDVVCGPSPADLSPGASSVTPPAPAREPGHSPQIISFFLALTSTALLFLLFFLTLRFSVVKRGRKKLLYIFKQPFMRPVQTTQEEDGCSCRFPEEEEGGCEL

[3] = biological target: T1, Tumor necrosis factor receptor superfamily member 9; test: Induction of recombinant human CD137 assessed as increase in fold change in EC50 incubated for 6 hrs by luminescence based microplate reader assay; details: filed as agonist
[4] = test system: CT26; test: Antitumor activity against mouse CT26 cells expressed in CD137 transfected in BALB/c mouse at 5 mg/kg, ip
[5] = test system: PBMC; test: […] activity in human PBMC stimulated with anti-CD3-mediated CD137 expression in cocultured with […] cell line assessed as increase in secretion of IL2 incubated for 48 hrs by Luminex assay; assay type: functional, cell-based; details: DDE = dose-dependent effect
Outline: (§1)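 Healthy-donor PBMCs were thawed into R10 medium and cocultured with HT1376 cells at 10:1 effector:target (1×10^5 PBMC:1×10^4 tumor cells per well). Soluble anti-CD3 OKT3 (100 ng/mL) was added on day 0, then compound, 37 °C, 5% CO2. Supernatant IFNγ and IL-2 taken at 24 and 48 h, measured by Luminex. Four-parameter fit, n = 3, repeated in multiple donors.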

[6] = Half life in Cynomolgus monkey at 1 mg/kg, iv administered for 30 min by LC-MS/MS analysis; assay type: ADME, organism-based, Macaca fascicularis; details: plasma
Outline: (§2)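 Male naïve cynomolgus monkeys received 1 mg/kg as a 30 min IV infusion in 25 mM histidine HCl, 10% sucrose, pH 7 (n = 2 animals/compound). Serial K2-EDTA plasma was protein-precipitated with internal standard and analysed by LC–MS/MS (Orbitrap, positive ion). Noncompartmental analysis gave clearance, Vdss and terminal half-life.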

[7] = biological target: T1, Tumor necrosis factor receptor superfamily member 9; test: Agonist activity at human CD137 expressed in Jurkat T cells co-expressing response element driven luciferase reporter gene assessed as fold change in Emax at 1:1 Nectin-4/CD137 ratio measured after 6 hrs by HT1376/CD137 reporter co-culture assay; assay type: cell-based; details: filed as agonist
[8] = Plasma clearance in Cynomolgus monkey at 1 mg/kg, iv administered for 30 min by LC-MS/MS analysis; assay type: ADME, organism-based, Macaca fascicularis
Outline: as §2

[9] = Thermodynamic solubility of the compound in phosphate buffer at pH 7.4; assay type: physicochemical; details: read-out: Therm_solubility
Outline: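 Thermodynamic solubility measured in 50 mM phosphate buffer, pH 7.4.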

[10] = biological target: T1, Tumor necrosis factor receptor superfamily member 9; test: Induction of recombinant human CD137 assessed as increase in fold change in Emax incubated for 6 hrs by luminescence based microplate reader assay; details: filed as agonist
[11] = Volume of distribution at steady state in Cynomolgus monkey at 1 mg/kg, iv administered for 30 min by LC-MS/MS analysis; assay type: ADME, organism-based, Macaca fascicularis; details: plasma, read-out: Vdss
Outline: as §2

[12] = test system: PBMC; test: […] activity in human PBMC stimulated with anti-CD3-mediated CD137 expression in cocultured with […] cell line assessed as increase in secretion of IFN gamma incubated for 48 hrs by Luminex assay; assay type: functional, cell-based; details: DDE = dose-dependent effect
Outline: as §1

[13] = test system: CT26; test: Antitumor activity against mouse CT26 cells expressed in CD137 transfected in BALB/c mouse at 1mg/kg, qd
[14] = biological target: T1, Tumor necrosis factor receptor superfamily member 9; test: Binding affinity to human CD137 assessed as dissociation constant by surface plasmon resonance analysis
Outline: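 Biacore T200 SPR, human CD137, 25 °C. Peptide series in PBS/0.05% Tween 20 with 0.5% DMSO: top 500 nM (threefold) or 10 μM (twofold), 6 further dilutions. Flow 90 μL/min, 60 s association, 100–600 s dissociation, glycine pH 2 regeneration. DMSO-corrected and double-referenced; kinetic fit gives ka, kd, KD.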

[15] = biological target: T1, Tumor necrosis factor receptor superfamily member 9; test: Binding affinity to human CD137 assessed as dissociation constant using 1:1 Nectin-4/CD137 by surface plasmon resonance analysis; details: filed as agonist
Outline: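 Biacore T200 SPR against human CD137 protein at 25 °C. Peptide series in PBS/0.05% Tween 20 with 0.5% final DMSO; top concentration 500 nM (6 further threefold dilutions) or 10 μM (6 further twofold dilutions). 60 s association, 100–600 s dissociation, 10 mM glycine pH 2 regeneration. Data DMSO-corrected and double-referenced; kinetic fit gives ka, kd and KD.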

CCCC[C@@H]1NC(=O)[C@H](Cc2ccc(O)cc2)NC(=O)[C@@H]2CCCN2C(=O)[C@H](CC(=O)O)NC(=O)[C@H](C)NC(=O)[C@H](Cc2ccccc2)NC(=O)[C@@H]2CSCCC(=O)N3CN(CN(C3)C(=O)CCSC[C@@H](C(=O)N[C@@H](C)C(N)=O)NC1=O)C(=O)CCSC[C@H](NC(C)=O)C(=O)N[C@@H](CC(C)(C)C)C(=O)N1CCC[C@H]1C(=O)N[C@@H](CCC(=O)O)C(=O)N[C@H](CCCCNC(=O)CCc1cn(CCOCCOCCOCCOCCOCCC(=O)N[C@H]3CSCCC(=O)N4CN5CN(C4)C(=O)CCSC[C@H](NC(=O)[C@@H](CC(=O)O)NC(=O)[C@H](Cc4cccc6ccccc46)NC(=O)[C@@H]4CCCN4C3=O)C(=O)N[C@@H](CCSC)C(=O)N[C@@H](CCCCNC(=N)N)C(=O)N[C@@H](CC(=O)O)C(=O)N[C@@H](Cc3c[nH]c4ccccc34)C(=O)N[C@@H](CO)C(=O)N[C@@H]([C@@H](C)O)C(=O)N3CCC[C@H]3C(=O)N3C[C@H](O)C[C@H]3C(=O)N[C@@H](Cc3c[nH]c4ccccc34)C(=O)N[C@H](C(N)=O)CSCCC5=O)nn1)C(=O)N1CCC[C@H]1C(=O)N[C@@H](Cc1ccc(O)cc1)C(=O)N2
half-life [1]: 55.8 min | fold change (FC) [2]: 8.3 | fold change (FC) [3]: 8.3 | Activity [4]: Active | Activity [5]: Dde | half-life [6]: 30 min | fold change (FC) [7]: 2 | clearance [8]: 30 mL/min/kg | solubility thermodynamic [9]: 29 mg/mL (≈ 6.16 mM) | fold change (FC) [10]: 2 | Vd [11]: 0.6 L/kg | Activity [12]: Dde | Activity [13]: Active

CCCC[C@@H]1NC(=O)[C@H](Cc2ccc(O)cc2)NC(=O)[C@@H]2CCCN2C(=O)[C@H](CC(=O)O)NC(=O)[C@H](C)NC(=O)[C@H](Cc2ccccc2)NC(=O)[C@@H]2CSCCC(=O)N3CN(CN(C3)C(=O)CCSC[C@@H](C(=O)N[C@@H](CNC(=O)CCOCCOCCOCCOCCOCCn3cc(CCC(=O)N[C@H]4CSCCC(=O)N5CN6CN(C5)C(=O)CCSC[C@H](NC(=O)[C@@H](CC(=O)O)NC(=O)[C@H](Cc5cccc7ccccc57)NC(=O)[C@@H]5CCCN5C4=O)C(=O)N[C@@H](CCSC)C(=O)N[C@@H](CCCCNC(=N)N)C(=O)N[C@@H](CC(=O)O)C(=O)N[C@@H](Cc4c[nH]c5ccccc45)C(=O)N[C@@H](CO)C(=O)N[C@@H]([C@@H](C)O)C(=O)N4CCC[C@H]4C(=O)N4C[C@H](O)C[C@H]4C(=O)N[C@@H](Cc4c[nH]c5ccccc45)C(=O)N[C@H](C(N)=O)CSCCC6=O)nn3)C(N)=O)NC1=O)C(=O)CCSC[C@H](NC(C)=O)C(=O)N[C@@H](CC(C)(C)C)C(=O)N1CCC[C@H]1C(=O)N[C@@H](CCC(=O)O)C(=O)N[C@H](C)C(=O)N1CCC[C@H]1C(=O)N[C@@H](Cc1ccc(O)cc1)C(=O)N2
half-life [1]: 57.6 min

CCCC[C@@H]1NC(=O)[C@H](Cc2ccc(O)cc2)NC(=O)[C@@H]2CCCN2C(=O)[C@H](CCC(=O)O)NC(=O)[C@H](C)NC(=O)[C@H](Cc2ccccc2)NC(=O)[C@@H]2CSCCC(=O)N3CN(CN(C3)C(=O)CCSC[C@H](NC(C)=O)C(=O)N[C@@H](CC(C)(C)C)C(=O)N3CCC[C@H]3C(=O)N[C@@H](CCC(=O)O)C(=O)N[C@H](CCCCNC(=O)CCc3cn(CCOCCOCCOCCOCCOCCC(=O)N[C@H]4CSCCC(=O)N5CN6CN(C5)C(=O)CCSC[C@H](NC(=O)[C@@H](CC(=O)O)NC(=O)[C@H](Cc5cccc7ccccc57)NC(=O)[C@@H]5CCCN5C4=O)C(=O)N[C@@H](CCSC)C(=O)N[C@@H](CCCCNC(=N)N)C(=O)N[C@@H](CC(=O)O)C(=O)N[C@@H](Cc4c[nH]c5ccccc45)C(=O)N[C@@H](CO)C(=O)N[C@@H]([C@@H](C)O)C(=O)N4CCC[C@H]4C(=O)N4C[C@H](O)C[C@H]4C(=O)N[C@@H](Cc4c[nH]c5ccccc45)C(=O)N[C@H](C(N)=O)CSCCC6=O)nn3)C(=O)N3CCC[C@H]3C(=O)N[C@@H](Cc3ccc(O)cc3)C(=O)N2)C(=O)CCSC[C@@H](C(N)=O)NC1=O
Kd [14]: 2.37 µM

CCCC[C@@H]1NC(=O)[C@H](Cc2ccc(O)cc2)NC(=O)[C@@H]2CCCN2C(=O)[C@H](CC(=O)O)NC(=O)[C@H](C)NC(=O)[C@H](Cc2ccccc2)NC(=O)[C@@H]2CSCCC(=O)N3CN(CN(C3)C(=O)CCSC[C@@H](C(=O)N[C@@H](CNC(=O)CCc3cn(CCOCCOCCOCCOCCOCCOCCOCCOCCOCCOCCNC(=O)N[C@H]4CSCCC(=O)N5CN6CN(C5)C(=O)CCSC[C@H](NC(=O)[C@@H](CC(=O)O)NC(=O)[C@H](Cc5cccc7ccccc57)NC(=O)[C@@H]5CCCN5C4=O)C(=O)N[C@@H](CCSC)C(=O)N[C@@H](CCCCNC(=N)N)C(=O)N[C@@H](CC(=O)O)C(=O)N[C@@H](Cc4c[nH]c5ccccc45)C(=O)N[C@@H](CO)C(=O)N[C@@H]([C@@H](C)O)C(=O)N4CCC[C@H]4C(=O)N4C[C@H](O)C[C@H]4C(=O)N[C@@H](Cc4c[nH]c5ccccc45)C(=O)N[C@H](C(N)=O)CSCCC6=O)nn3)C(N)=O)NC1=O)C(=O)CCSC[C@H](NC(=O)[C@H](C)NC(C)=O)C(=O)NC([C@@H](C)CC)C(=O)N[C@@H](CCC(=O)O)C(=O)N[C@@H](CCC(=O)O)C(=O)NCC(=O)N[C@@H](CCC(N)=O)C(=O)N[C@@H](Cc1ccc(O)cc1)C(=O)N2 (stereo not given in full)
Activity [15]: 73 nM

CCCC[C@@H]1NC(=O)[C@H](Cc2ccc(O)cc2)NC(=O)[C@@H]2CCCN2C(=O)[C@H](CC(=O)O)NC(=O)[C@H](C)NC(=O)[C@H](Cc2ccccc2)NC(=O)[C@@H]2CSCCC(=O)N3CN(CN(C3)C(=O)CCSC[C@@H](C(=O)N[C@@H](CNC(=O)CCc3cn(CCOCCOCCOCCOCCOCCOCCOCCOCCOCCOCCOCCOCCC(=O)NCCC(=O)N(C)CC(=O)N(C)CC(=O)N(C)CC(=O)N(C)CC(=O)N(C)CC(=O)N(C)CC(=O)N(C)CC(=O)N(C)CC(=O)N(C)CC(=O)N(C)CC(=O)N[C@H]4CSCCC(=O)N5CN6CN(C5)C(=O)CCSC[C@H](NC(=O)[C@@H](CC(=O)O)NC(=O)[C@H](Cc5cccc7ccccc57)NC(=O)[C@@H]5CCCN5C4=O)C(=O)N[C@H](CCSC)C(=O)N[C@@H](CCCCNC(=N)N)C(=O)N[C@H](CC(=O)O)C(=O)N[C@@H](Cc4c[nH]c5ccccc45)C(=O)N[C@@H](CO)C(=O)N[C@@H]([C@H](C)O)C(=O)N4CCC[C@H]4C(=O)N4C[C@H](O)C[C@H]4C(=O)N[C@@H](Cc4c[nH]c5ccccc45)C(=O)N[C@H](C(N)=O)CSCCC6=O)nn3)C(N)=O)NC1=O)C(=O)CCSC[C@H](NC(C)=O)C(=O)N[C@@H](CC(C)(C)C)C(=O)N1CCC[C@H]1C(=O)N[C@@H](CCC(=O)O)C(=O)N[C@@H](C)C(=O)N1CCC[C@H]1C(=O)N[C@@H](Cc1ccc(O)cc1)C(=O)N2
half-life [1]: 21.6 min | Activity [5]: Dde | Activity [12]: Dde

CCCC[C@@H]1NC(=O)[C@H](Cc2ccc(O)cc2)NC(=O)[C@@H]2CCCN2C(=O)[C@H](CC(N)=O)NC(=O)[C@H](C)NC(=O)[C@H](Cc2ccccc2)NC(=O)[C@@H]2CSCCC(=O)N3CN(CN(C3)C(=O)CCSC[C@H](NC(C)=O)C(=O)N[C@@H](CC(C)(C)C)C(=O)N3CCC[C@H]3C(=O)N[C@@H](CCC(=O)O)C(=O)N[C@H](CCCCNC(=O)CCc3cn(CCOCCOCCOCCOCCOCCC(=O)N[C@H]4CSCCC(=O)N5CN6CN(C5)C(=O)CCSC[C@H](NC(=O)[C@@H](CC(=O)O)NC(=O)[C@H](Cc5cccc7ccccc57)NC(=O)[C@@H]5CCCN5C4=O)C(=O)N[C@@H](CCSC)C(=O)N[C@@H](CCCCNC(=N)N)C(=O)N[C@@H](CC(=O)O)C(=O)N[C@@H](Cc4c[nH]c5ccccc45)C(=O)N[C@@H](CO)C(=O)N[C@@H]([C@@H](C)O)C(=O)N4CCC[C@H]4C(=O)N4C[C@H](O)C[C@H]4C(=O)N[C@@H](Cc4c[nH]c5ccccc45)C(=O)N[C@H](C(N)=O)CSCCC6=O)nn3)C(=O)N3CCC[C@H]3C(=O)N[C@@H](Cc3ccc(O)cc3)C(=O)N2)C(=O)CCSC[C@@H](C(N)=O)NC1=O
Kd [14]: 0.878 µM
